The source made the active and inactive calls. No cut-off for these calls is given here.
Experiments:
[1] = molecular target: T1, E3 ubiquitin-protein ligase Mdm2/Histone deacetylase 3 (Homo sapiens) (UniProt Q00987+O15379); experiment: PROTAC activity at MDM2/HDAC3 in human HCT-116 cells assessed as reduction in HDAC3 abundance by measuring remaining activity at 5 uM measured after 24 hrs by Western blot analysis; assay type: cell-based
Method in brief: (§1)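 HCT116 cells in DMEM with 10% FBS and glutamine/penicillin/streptomycin at 37 °C, 5% CO2. Seeded 4 × 10^5 cells/well, after 24 h treated 24 h with DMSO or compound in fresh medium. Lysed in Tris-HCl/NaCl/NP-40/Triton X-100 buffer with protease inhibitor, Bradford-quantified, 30 μg protein per lane. Quantitative Western blot with specific HDAC1/2/3 antibodies, IRDye secondaries, infrared imaging, versus DMSO. n = 2 replicates.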

[2] = molecular target: Lysine-specific histone demethylase 1A (Homo sapiens) (UniProt O60341); experiment: Induction of LSD1 degradation in human HCT-116 cells assessed as reduction in LSD1 abundance by measuring remaining activity at 0.5 uM measured after 24 hrs by Western blot analysis (reference value: 100%); assay type: cell-based
Method in brief: (§2)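 HCT116 cells seeded in six-well plates for 24 h, then exposed 24 h to compound (0.01–10 μM) or DMSO in fresh medium. Lysis in Tris-HCl/NaCl/NP-40/Triton X-100 with protease inhibitor. Bradford-normalised 30 μg protein per lane. Quantitative Western blot used specific HDAC1, HDAC2, HDAC3, LSD1 or Sin3a antibodies with IRDye secondaries. Abundance compared with DMSO, n = 2 replicates.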

[3] = molecular target: Lysine-specific histone demethylase 1A (Homo sapiens) (UniProt O60341); experiment: Induction of LSD1 degradation in human HCT-116 cells assessed as reduction in LSD1 abundance by measuring remaining activity at 10 uM measured after 24 hrs by Western blot analysis (reference value: 100%); assay type: cell-based; method in brief: as §2
[4] = molecular target: T1, E3 ubiquitin-protein ligase Mdm2/Histone deacetylase 3 (Homo sapiens); experiment: PROTAC activity at MDM2/HDAC3 in human HCT-116 cells assessed as reduction in HDAC3 abundance by measuring remaining activity at 0.025 uM measured after 24 hrs by Western blot analysis; assay type: cell-based; method in brief: as §2
[5] = molecular target: T2, Paired amphipathic helix protein Sin3a (Homo sapiens) (UniProt Q96ST3); experiment: Induction of SIN3A degradation in human HCT-116 cells assessed as reduction in SIN3A abundance by measuring remaining activity at 10 uM measured after 24 hrs by Western blot analysis (reference value: 100%); assay type: cell-based; method in brief: as §2
T2 sequence (whole entry): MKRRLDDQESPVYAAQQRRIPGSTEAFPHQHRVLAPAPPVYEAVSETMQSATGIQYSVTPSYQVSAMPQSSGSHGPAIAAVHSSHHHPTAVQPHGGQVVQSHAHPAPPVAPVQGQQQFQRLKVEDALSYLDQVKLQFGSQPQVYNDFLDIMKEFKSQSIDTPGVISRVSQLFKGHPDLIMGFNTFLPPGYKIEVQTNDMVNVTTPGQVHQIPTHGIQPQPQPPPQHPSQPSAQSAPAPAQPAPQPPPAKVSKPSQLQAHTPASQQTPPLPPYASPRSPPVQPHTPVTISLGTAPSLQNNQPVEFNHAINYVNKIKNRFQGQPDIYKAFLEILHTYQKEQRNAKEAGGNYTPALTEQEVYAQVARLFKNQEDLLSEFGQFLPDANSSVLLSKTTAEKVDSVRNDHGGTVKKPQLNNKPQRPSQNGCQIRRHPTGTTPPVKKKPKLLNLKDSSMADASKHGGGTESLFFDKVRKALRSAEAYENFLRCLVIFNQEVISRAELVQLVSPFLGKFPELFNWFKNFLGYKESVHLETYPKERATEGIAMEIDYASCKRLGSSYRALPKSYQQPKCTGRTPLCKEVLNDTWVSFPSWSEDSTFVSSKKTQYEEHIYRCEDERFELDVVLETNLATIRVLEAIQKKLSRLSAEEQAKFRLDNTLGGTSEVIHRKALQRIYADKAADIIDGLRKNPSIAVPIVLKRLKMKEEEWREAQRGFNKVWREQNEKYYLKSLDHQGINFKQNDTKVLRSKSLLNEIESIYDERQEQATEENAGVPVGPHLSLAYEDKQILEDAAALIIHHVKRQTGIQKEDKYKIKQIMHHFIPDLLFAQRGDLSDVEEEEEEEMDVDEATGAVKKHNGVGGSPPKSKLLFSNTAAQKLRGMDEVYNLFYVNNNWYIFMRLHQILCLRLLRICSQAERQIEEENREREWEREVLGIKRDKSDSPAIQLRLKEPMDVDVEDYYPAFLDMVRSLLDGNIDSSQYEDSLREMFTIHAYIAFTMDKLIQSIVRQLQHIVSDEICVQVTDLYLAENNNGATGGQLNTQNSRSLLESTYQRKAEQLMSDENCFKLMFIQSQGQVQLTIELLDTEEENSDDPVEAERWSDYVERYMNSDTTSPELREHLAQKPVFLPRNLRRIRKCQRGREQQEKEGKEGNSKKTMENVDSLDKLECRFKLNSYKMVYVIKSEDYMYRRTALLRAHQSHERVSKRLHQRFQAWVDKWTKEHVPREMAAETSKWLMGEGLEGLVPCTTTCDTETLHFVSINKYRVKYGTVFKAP

[6] = molecular target: T3, E3 ubiquitin-protein ligase Mdm2/Histone deacetylase 1 (Homo sapiens) (UniProt Q00987+Q13547); experiment: PROTAC activity at MDM2/HDAC1 in human HCT-116 cells assessed as decrease in HDAC1 abundance by measuring remaining activity at 1 uM measured after 24 hrs by Western blot analysis (reference value: 100%); assay type: cell-based; method in brief: as §2
[7] = molecular target: T3, E3 ubiquitin-protein ligase Mdm2/Histone deacetylase 1 (Homo sapiens); experiment: PROTAC activity at MDM2/HDAC1 in human HCT-116 cells assessed as induction of HDAC1 degradation by Western blot analysis; assay type: cell-based; settings: dose 0.01-10 µM
[8] = molecular target: Lysine-specific histone demethylase 1A (Homo sapiens) (UniProt O60341); experiment: Induction of LSD1 degradation in human HCT-116 cells assessed as reduction in LSD1 abundance by measuring remaining activity at 0.01 uM measured after 24 hrs by Western blot analysis (reference value: 100%); assay type: cell-based; method in brief: as §2
[9] = molecular target: T3, E3 ubiquitin-protein ligase Mdm2/Histone deacetylase 1 (Homo sapiens); experiment: PROTAC activity at MDM2/HDAC1 in human HCT-116 cells assessed as decrease in HDAC1 abundance by measuring remaining activity at 2.5 uM measured after 24 hrs by Western blot analysis (reference value: 100%); assay type: cell-based; method in brief: as §2
HCT-116 = experiment: Effect on histone H3 lysine K56 acetylation in human HCT-116 cells assessed as increase in H3K56ac level at 0.1 to 10 uM by Western blot analysis; assay type: functional, cell-based; settings: dose 0.1-10 µM
Method in brief: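 HCT116 cells (DMEM, 10% FBS, glutamine/pen/strep, 37 °C, 5% CO2) seeded 24 h, then treated with DMSO or compound in fresh medium. Pellets after lysis were acid-extracted with 0.4 N H2SO4 at 4 °C overnight. Acid histone extract run on 4–12% bis-Tris gels, transferred to nitrocellulose and probed for H3K56ac. IRDye secondaries with infrared imaging.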

[10] = molecular target: Lysine-specific histone demethylase 1A (Homo sapiens) (UniProt O60341); experiment: Induction of LSD1 degradation in human HCT-116 cells assessed as reduction in LSD1 abundance by measuring remaining activity at 5 uM measured after 24 hrs by Western blot analysis (reference value: 100%); assay type: cell-based; method in brief: as §2
[11] = molecular target: T1, E3 ubiquitin-protein ligase Mdm2/Histone deacetylase 3 (Homo sapiens); experiment: PROTAC activity at MDM2/HDAC3 in human HCT-116 cells assessed as reduction in HDAC3 abundance by measuring remaining activity at 10 uM measured after 24 hrs by Western blot analysis (reference value: 100%); assay type: cell-based; method in brief: as §1

T3 sequence (Q00987 whole entry, looked up): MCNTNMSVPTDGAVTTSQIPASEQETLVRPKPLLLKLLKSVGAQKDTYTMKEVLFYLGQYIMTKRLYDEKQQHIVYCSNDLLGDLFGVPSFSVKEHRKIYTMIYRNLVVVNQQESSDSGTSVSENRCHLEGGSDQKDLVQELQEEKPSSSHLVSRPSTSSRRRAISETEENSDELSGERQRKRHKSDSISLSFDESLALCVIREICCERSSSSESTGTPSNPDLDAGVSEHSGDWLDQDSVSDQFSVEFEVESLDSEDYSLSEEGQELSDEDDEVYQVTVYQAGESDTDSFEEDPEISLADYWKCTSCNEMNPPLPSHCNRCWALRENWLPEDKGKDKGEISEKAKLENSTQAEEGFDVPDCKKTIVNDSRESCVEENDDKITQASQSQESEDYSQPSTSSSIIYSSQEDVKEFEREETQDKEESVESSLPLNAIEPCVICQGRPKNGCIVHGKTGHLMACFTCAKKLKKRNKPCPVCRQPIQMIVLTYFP
T3 sequence (Q13547 whole entry, looked up): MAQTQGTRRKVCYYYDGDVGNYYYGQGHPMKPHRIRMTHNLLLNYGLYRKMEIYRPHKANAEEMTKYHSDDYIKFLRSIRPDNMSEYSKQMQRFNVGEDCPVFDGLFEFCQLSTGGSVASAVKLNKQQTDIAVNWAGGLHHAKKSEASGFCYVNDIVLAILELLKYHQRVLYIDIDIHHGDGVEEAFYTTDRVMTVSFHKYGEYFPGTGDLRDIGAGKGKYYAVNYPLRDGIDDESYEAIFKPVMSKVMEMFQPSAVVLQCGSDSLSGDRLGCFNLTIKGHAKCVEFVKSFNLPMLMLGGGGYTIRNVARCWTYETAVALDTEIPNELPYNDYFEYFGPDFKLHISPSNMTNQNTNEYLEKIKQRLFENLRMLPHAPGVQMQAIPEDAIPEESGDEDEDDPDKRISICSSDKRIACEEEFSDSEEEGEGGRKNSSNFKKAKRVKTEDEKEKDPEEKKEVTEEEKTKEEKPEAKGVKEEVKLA
T1 sequence (O15379 whole entry, looked up): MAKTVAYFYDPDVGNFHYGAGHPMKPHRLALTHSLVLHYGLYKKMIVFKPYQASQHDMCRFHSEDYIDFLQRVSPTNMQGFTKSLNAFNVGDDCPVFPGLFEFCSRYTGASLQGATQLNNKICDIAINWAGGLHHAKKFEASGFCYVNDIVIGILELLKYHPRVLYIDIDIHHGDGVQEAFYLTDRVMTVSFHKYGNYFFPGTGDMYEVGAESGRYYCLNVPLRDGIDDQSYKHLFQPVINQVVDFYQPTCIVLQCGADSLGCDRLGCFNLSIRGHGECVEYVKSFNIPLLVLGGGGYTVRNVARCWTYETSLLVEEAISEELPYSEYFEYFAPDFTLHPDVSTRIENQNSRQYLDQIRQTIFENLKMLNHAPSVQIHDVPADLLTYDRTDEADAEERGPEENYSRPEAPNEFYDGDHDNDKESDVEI
T1 sequence (Q00987 whole entry, looked up): as the sequence (Q00987 whole entry, looked up) above

Activity [1]: 105%
Activity [2]: 86%
Activity [3]: 65%
Activity [4]: 100%
Activity [5]: 45%
Activity [6]: 43%
Activity [7]: Dose-Dependent Effect
Activity [8]: 104%
Activity [9]: 39%
Activity [10]: 70%
Activity [11]: 91%
SMILES: COc1cc(C(=O)NCCOCCOCCOCCOCCC(=O)Nc2ccc(C(=O)Nc3ccccc3N)cc2)ccc1NC(=O)[C@@H]1N[C@@H](CC(C)(C)C)[C@](C#N)(c2ccc(Cl)cc2F)[C@H]1c1cccc(Cl)c1F
Activity (HCT-116): inactive

Source: ChEMBL document CHEMBL5357024, “MDM2 Antagonist Idasanutlin Reduces HDAC1/2 Abundance and Corepressor Partners but Not HDAC3” (ACS Med Chem Lett, 2024)
